Measurements as given in ChEMBL document CHEMBL6134775, “Breaking boundaries in diabetic nephropathy treatment: design and synthesis of novel steroidal SGLT2 inhibitors” (RSC Med Chem, 2025).
Blank lines part the entries; values can stand above or below the molecule they belong to. The source made the active and inactive calls. The rule behind the calls is not given here.

Key:
[1] = test system: NRK-52E; test: Cytotoxicity against rat NRK-52E cells assessed as reduction in cell viability at 1 to 50 uM pretreated with 33 mM glucose for 6 hrs followed by compound addition and measured after 24 hrs by Alamar blue dye based microplate reader analysis; type: toxicity; settings: dose 1-50 µM
Outline: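 Alamar blue assay in NRK-52E cells grown in high-glucose DMEM with 10% FBS at 37 °C, 5% CO2. At 80-90% confluency, cells got 33 mM glucose for 6 h, then compound at 1-50 μM (vehicle 0.1% DMSO + 1XPBS) for 24 h. Dye incubation 4 h; OD read at 570 and 600 nm. Viability expressed as the absorbance ratio to the vehicle control.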

[2] = target: T1, Sodium/glucose cotransporter 2 (Rattus norvegicus) (UniProt P53792); test: Inhibition of SGLT2-mediated glucose uptake in rat NRK-52E cells assessed as reduction in glucose uptake at 1 to 10 uM preincubated with 33 mM glucose for 6 hrs followed by compound addition and measured after 24 hrs by fluorescence based microplate reader analysis; type: cell-based; settings: dose 1-10 µM
T1 sequence (whole entry): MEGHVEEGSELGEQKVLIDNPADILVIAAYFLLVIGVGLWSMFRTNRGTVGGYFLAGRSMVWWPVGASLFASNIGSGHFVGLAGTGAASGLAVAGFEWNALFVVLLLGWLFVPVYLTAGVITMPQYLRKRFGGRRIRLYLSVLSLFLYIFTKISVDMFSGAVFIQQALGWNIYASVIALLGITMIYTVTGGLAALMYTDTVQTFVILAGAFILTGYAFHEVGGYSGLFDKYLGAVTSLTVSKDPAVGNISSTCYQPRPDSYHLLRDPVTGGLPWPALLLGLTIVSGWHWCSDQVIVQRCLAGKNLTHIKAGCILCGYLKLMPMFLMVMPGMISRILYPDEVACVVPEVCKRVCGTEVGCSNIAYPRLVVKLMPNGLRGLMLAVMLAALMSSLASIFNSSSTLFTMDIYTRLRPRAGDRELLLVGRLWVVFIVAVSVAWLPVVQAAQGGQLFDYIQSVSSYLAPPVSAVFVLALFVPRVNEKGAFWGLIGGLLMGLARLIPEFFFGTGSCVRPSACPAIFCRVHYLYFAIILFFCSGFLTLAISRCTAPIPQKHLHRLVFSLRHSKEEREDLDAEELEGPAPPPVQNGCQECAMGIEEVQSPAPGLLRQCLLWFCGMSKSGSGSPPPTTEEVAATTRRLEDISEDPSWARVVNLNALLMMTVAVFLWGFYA
Outline: (§1)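 6-NBDG uptake in NRK-52E cells seeded at 1×10^4/well, exposed to 33 mM glucose for 6 h, then to compound (1, 5, 10 μM; dose series 100 nM-10 μM; vehicle 0.1% DMSO + 1XPBS) for 24 h. Cells were rinsed in Na+-free buffer and given 20 μM 6-NBDG in Na+ or Na+-free HEPES buffer (pH 7.4) for 20 min at 37 °C. After lysis in 1% Triton X (pH 10) plus DMSO, fluorescence was read at 470/540 nm. Results are fold change vs control; n = 3.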

[3] = target: T2, Sodium/glucose cotransporter 2 (Rattus norvegicus, UniProt P53792); test: Inhibition of SGLT2-mediated glucose uptake in rat NRK-52E cells assessed as reduction in glucose uptake preincubated with 33 mM glucose for 6 hrs followed by compound addition and measured after 24 hrs by fluorescence based microplate reader analysis; type: cell-based; outline: as §1
T2 sequence (P53792 whole entry): T1 sequence (whole entry)

[4] = test system: NRK-52E; test: Induction of AMPK phosphorylation in glucose induced rat NRK-52E cells at 1 to 5 uM by Western blotting analysis; type: cell-based; settings: filed as activator, dose 1-5 µM
[5] = test system: NRK-52E; test: Inhibition of ROS generation in rat NRK-52E cells assessed as reduction in intracellular ROS generation at 0.25 to 10 uM preincubated with glucose for 6 hrs followed by compound addition and measured after 24 hrs by DCFDA staining based spectrofluorometric analysis; type: functional, cell-based; settings: dose 0.25-10 µM
Outline: (§2)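 NRK-52E cells in 24-well plates got 33 mM glucose for 6 h, then compound at 100 nM-10 μM (vehicle 0.1% DMSO + 1XPBS) for 24 h. Cells were loaded with 10 μM H2DCFDA for 30 min at 37 °C in the dark, lysed with 1% Triton X-100 and DMSO. Fluorescence was read at 480/530 nm in triplicate; the glucose-only signal was set as 100%.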

[6] = test system: NRK-52E; test: Downregulation of TGF-beta1 expression in glucose induced rat NRK-52E cells at 0.005 to 5 uM by Western blotting analysis; type: functional, cell-based; settings: dose 0.005-5 µM
[7] = test system: NRK-52E; test: Effect of SGLT1 protein expression in glucose-induced rat NRK-52E cells at 1 to 5 uM by Western blotting analysis; type: functional, cell-based; settings: dose 1-5 µM
[8] = test system: NRK-52E; test: Inhibition of fibronectin expression in glucose induced rat NRK-52E cells at 0.005 to 5 uM by Western blotting analysis; type: functional, cell-based; settings: dose 0.005-5 µM
[9] = test system: NRK-52E; test: Inhibition of collagen-IV expression in glucose induced rat NRK-52E cells at 0.005 to 5 uM by Western blotting analysis; type: functional, cell-based; settings: dose 0.005-5 µM
[10] = target: T1, Sodium/glucose cotransporter 2 (Rattus norvegicus); test: Inhibition of SGLT2-mediated glucose uptake in rat NRK-52E cells assessed as reduction in glucose uptake by measuring fold change at 500 nM preincubated with 33 mM glucose for 6 hrs followed by compound addition and measured after 24 hrs by fluorescence based microplate reader analysis; type: cell-based; outline: as §1
[11] = test system: NRK-52E; test: Downregulation of SGLT2 protein expression in glucose-induced rat NRK-52E cells at 1 to 5 uM by Western blotting analysis; type: functional, cell-based; settings: dose 1-5 µM
Outline: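 NRK-52E cells got 33 mM glucose for 6 h, then compound for 24 h, and were lysed in RIPA with protease/phosphatase inhibitors; protein was measured by BCA. Samples of about 20-30 μg were run on 10% SDS-PAGE and transferred to nitrocellulose. Blots were blocked in 1% BSA, probed with anti-SGLT2 (1:1000) overnight at 4 °C, then HRP anti-rabbit (1:1000) for 2 h, and detected by ECL with densitometry. β-actin served as loading control; three repeats.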

[12] = test system: NRK-52E; test: Downregulation of IL-6 expression in glucose induced rat NRK-52E cells at 0.005 to 5 uM by Western blotting analysis; type: functional, cell-based; settings: dose 0.005-5 µM
[13] = test system: Mitochondrial membrane; test: Restoration of mitochondrial membrane depolarization in glucose induced rat NRK-52E cells assessed as increase in green fluorescence intensity at […] pretreated with glucose for 6 hrs followed by compound addition and measured after 24 hrs by rhodamine-123 staining based cytofluorimetric analysis; type: cell membranes
Outline: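 NRK-52E cells (2×10^5/well) received 33 mM glucose for 6 h, then compound at 500 nM, 1 or 5 μM for 24 h. They were stained with 200 ng/mL rhodamine 123 for 30 min at 37 °C, washed, and analysed by flow cytometry.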

[14] = test system: NRK-52E; test: Inhibition of NF-kappaB activation in glucose induced rat NRK-52E cells at 0.005 to 5 uM by Western blotting analysis; type: cell-based; settings: dose 0.005-5 µM
[15] = test system: NRK-52E; test: Downregulation of NOX-4 expression in glucose induced rat NRK-52E cells at 1 to 5 uM by Western blotting analysis; type: functional, cell-based; settings: dose 1-5 µM
[16] = test system: NRK-52E; test: Inhibition of ROS generation in rat NRK-52E cells assessed as reduction in intracellular ROS generation at […] preincubated with glucose for 6 hrs followed by compound addition and measured after 24 hrs by DCFDA staining based spectrofluorometric analysis relative to glucose alone; type: functional, cell-based; outline: as §2
[17] = target: T1, Sodium/glucose cotransporter 2 (Rattus norvegicus); test: Inhibition of SGLT2-mediated glucose uptake in rat NRK-52E cells assessed as fold decrease in reduction of glucose uptake at 1 uM preincubated with 33 mM glucose for 6 hrs followed by compound addition and measured after 24 hrs by fluorescence based microplate reader analysis relative to glucose alone; type: cell-based; outline: as §1

SMILES: C[C@]12CC[C@H](O)CC1=CC[C@@H]1[C@@H]2CC[C@]2(C)c3c(cnc4cc(-c5ccc(Br)cc5)nn34)C[C@@H]12
Activity [1]: Non-toxic

SMILES: CC(=O)O[C@H]1CC[C@@]2(C)C(=CC[C@@H]3[C@@H]2CC[C@]2(C)c4c(cnc5nc6ccccc6n45)C[C@@H]32)C1
Activity [1]: Non-toxic

SMILES: C[C@]12CC[C@H](O)CC1=CC[C@@H]1[C@@H]2CC[C@]2(C)c3c(cnc4nc5c(Cl)cccc5n34)C[C@@H]12
Activity [1]: Non-toxic

inhibition [2]: inactive
SMILES: COc1cccc2nn3c4c(cnc3c12)C[C@H]1[C@@H]2CC=C3C[C@@H](O)CC[C@]3(C)[C@H]2CC[C@]41C
Activity [1]: Non-toxic

SMILES: CC(=O)O[C@H]1CC[C@@]2(C)C(=CC[C@@H]3[C@@H]2CC[C@]2(C)c4c(cnc5cc(-c6ccc(Cl)cc6)nn45)C[C@@H]32)C1
Activity [1]: Non-toxic

SMILES: CC(=O)O[C@H]1CC[C@@]2(C)C(=CC[C@@H]3[C@@H]2CC[C@]2(C)c4c(cnc5nc6cc(Cl)ccc6n45)C[C@@H]32)C1
Activity [1]: Non-toxic

inhibition [2]: inactive
SMILES: COc1cccc2nn3c4c(cnc3c12)C[C@H]1[C@@H]2CC=C3C[C@@H](OC(C)=O)CC[C@]3(C)[C@H]2CC[C@]41C
Activity [1]: Non-toxic

IC50 [3]: 2.35 nM
SMILES: Cc1ccc([C@@H]2O[C@H](CO)[C@@H](O)[C@H](O)[C@H]2O)cc1Cc1ccc(-c2ccc(F)cc2)s1 [CANAGLIFLOZIN ANHYDROUS]

SMILES: CC(=O)O[C@H]1CC[C@@]2(C)C(=CC[C@@H]3[C@@H]2CC[C@]2(C)c4c(cnc5cc(-c6ccc(Br)cc6)nn45)C[C@@H]32)C1
Activity [1]: Non-toxic

SMILES: CC(=O)O[C@H]1CC[C@@]2(C)C(=CC[C@@H]3[C@@H]2CC[C@]2(C)c4c(cnc5c(C#N)cnn45)C[C@@H]32)C1
Activity [1]: Non-toxic

SMILES: C[C@]12CC[C@H](O)CC1=CC[C@@H]1[C@@H]2CC[C@]2(C)c3c(cnc4cc(-c5ccccc5)nn34)C[C@@H]12
Activity [1]: Non-toxic

SMILES: CC(=O)O[C@H]1CC[C@@]2(C)C(=CC[C@@H]3[C@@H]2CC[C@]2(C)c4c(cnc5cc(-c6ccccc6)nn45)C[C@@H]32)C1
Activity [1]: Non-toxic

SMILES: CC(=O)O[C@H]1CC[C@@]2(C)C(=CC[C@@H]3[C@@H]2CC[C@]2(C)c4c(cnc5nc6c(Cl)cccc6n45)C[C@@H]32)C1
Activity [1]: Non-toxic

SMILES: C[C@]12CC[C@H](O)CC1=CC[C@@H]1[C@@H]2CC[C@]2(C)c3c(cnc4cc(-c5ccc(Cl)cc5)nn34)C[C@@H]12
Activity [1]: Non-toxic

SMILES: CC(=O)O[C@H]1CC[C@@]2(C)C(=CC[C@@H]3[C@@H]2CC[C@]2(C)c4c(cnc5nc6ccc(Cl)cc6n45)C[C@@H]32)C1
Activity [1]: Non-toxic

fold change (FC) [10]: 1.4
Activity [13]: Active
inhibition [2]: Active
fold change (FC) [17]: 2
IC50 [3]: 2.91 nM
SMILES: C[C@]12CC[C@H](O)CC1=CC[C@@H]1[C@@H]2CC[C@]2(C)c3c(cnc4nc5ccccc5n34)C[C@@H]12
Activity [4]: Active
inhibition [5]: Active; Significant Decrease Observed
Activity [6]: Active
Activity [7]: inactive
inhibition [8]: Active
inhibition [9]: Active
Activity [11]: Active
Activity [12]: Active
inhibition [14]: Active
Activity [1]: Non-toxic
Activity [15]: Active
inhibition [16]: Active

SMILES: C[C@]12CC[C@H](O)CC1=CC[C@@H]1[C@@H]2CC[C@]2(C)c3c(cnc4nc5cc(Cl)ccc5n34)C[C@@H]12
Activity [1]: Non-toxic
